One compound from ChEMBL document CHEMBL4007452, “Discovery of an Orally Selective Inhibitor of Signal Transducer and Activator of Transcription 3 Using Advanced Multiple Ligand Simultaneous Docking” (J Med Chem, 2017) can be followed below.

The subject of series [1] is Mus musculus. Nature of the series: In vivo inhibition of STAT3 in po dosed BALB/c nude mouse xenografted with human MDA-MB-231 assessed as reduction in p-STAT3(Y705) level administered as qd for 32 days by Western blot analysis. It counts as functional, organism-based. In outline: (§1)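 Whole-cell lysates from MDA-MB-231 xenograft tumors of mice dosed orally at 2.5, 5 or 10 mg/kg were immunoblotted for P-STAT3(Y705), T-STAT3 and GAPDH.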
On the technique in general: A xenograft is tissue or cells of one species grown in another, often human tumour cells in immunodeficient mice.

In series [2] the test system is Mus musculus. Nature of the series: Toxicity in BALB/c nude mouse xenografted with human MDA-MB-231 cells assessed as kidney damage at 2.5 to 10 mg/kg, po qd administered for 32 days by H&E staining based light microscopy. It counts as organism-based. As to conditions: in vivo, 768 h. In outline: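 6-week-old female athymic SPF BALB/c nude mice received 5 x 10^6 MDA-MB-231 cells s.c. in the flank. Oral treatment began once tumors reached about 100 mm3, with 8 mice per group and a saline vehicle control. […] Treatment lasted 32 days. Heart, liver, spleen, lung and kidney were fixed 48 h in 10% neutral-buffered formaldehyde, paraffin-embedded, cut at 5 µm, H&E-stained and examined by light microscopy.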

Series [3] has as its target Epidermal growth factor receptor (Homo sapiens) (UniProt P00533). The series is described as follows: Inhibition of EGFR in human UW426 cells assessed as reduction in p-Akt level at 1 to 2.5 uM after 24 hrs by immunoblot analysis. It counts as cell-based. In short, it runs like this: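 UW426 cells at 60–80% confluence were treated 24 h at 1-2.5 µM with 10% FBS, against a DMSO control, then immunoblotted.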

A short description of series [4]: MRT (0 to t) in Sprague-Dawley rat plasma at 1 mg/kg, iv measured after 24 hrs by UPLC analysis. It counts as ADME, organism-based. In short, it runs like this:
(§2)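 Rat plasma sampled from 2 min to 24 h after a single i.v. (1 mg/kg) or p.o. (10 mg/kg) dose. Parameters were derived from the concentration-time profiles. The bioanalytical method was validated to FDA guidelines for selectivity, linearity, LLOQ, accuracy, precision, recovery, matrix effect and stability.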

A short description of series [5]: Tmax in Sprague-Dawley rat plasma at 10 mg/kg, po measured after 24 hrs by UPLC analysis. It counts as ADME, organism-based. In outline:
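Rats dosed i.v. or p.o. Plasma concentrations followed from 2 min to 24 h after dosing. The bioanalytical method was validated to FDA guidelines for selectivity, linearity, LLOQ, accuracy, precision, recovery, matrix effect and stability.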

For series [6], the target named is T1, Signal transducer and activator of transcription 3 (Homo sapiens, UniProt P40763). As to conditions: 5 uM.
Series [7] in a line: Initial plasma concentration in Sprague-Dawley rat at 1 mg/kg, iv measured after 24 hrs by UPLC analysis. It counts as ADME, organism-based. In outline:
as §2

In a further series the test system is MDA-MB-231. The series is described as follows: Antiproliferative activity against human MDA-MB-231 cells after 24 hrs by MTT assay. It counts as functional, cell-based. As to conditions: MDA-MB-231, 24 h. In outline:
(§3)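 Cells were seeded at 3000 per well and incubated 24 h at 37 °C. Compounds were added in triplicate with 10% FBS: 0.1-10 or 0.1-20 µM for cancer lines, 3.125-400 µM for MCF-10A. Viability was read by MTT absorbance at 595 nm, with IC50 fitted from the curves. DMSO stocks were 20 mM.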
(In general: Formazan colour is commonly taken as a measure of viable cells.)

Series [8] deals with Mus musculus. The series is described as follows: Effect on total STAT3 level in BALB/c nude mouse xenografted with human MDA-MB-231 at 2.5 to 10 mg/kg, po qd administered for 32 days by Western blot analysis. The format is ADME, organism-based. The conditions noted are these: in vivo, 768 h. In outline: as §1
A short description of series [9]: Antiproliferative activity against human BkPC-3 cells after 24 hrs by MTT assay. The conditions noted are these: BkPC-3, 24 h. The format is functional, cell-based. In short, it runs like this:
as §3

Series [10] is described as follows: AUC (0 to infinity) in Sprague-Dawley rat plasma at 1 mg/kg, iv measured after 24 hrs by UPLC analysis. It counts as ADME, organism-based. On the set-up: dose 1 mg/kg, time infinity, route intravenous. In outline: as §2
Series [11] deals with T1, Signal transducer and activator of transcription 3. Nature of the series: Displacement of 5-FAM-SpYLPQTV from STAT3 (unknown origin) at pY705 site after 30 mins by fluorescence polarization assay.
A short description of series [12]: AUC (0 to t) in Sprague-Dawley rat plasma at 10 mg/kg, po measured after 24 hrs by UPLC analysis. The format is ADME, organism-based. On the set-up: time < 24 hr, dose 10 mg/kg, route oral. In short, it runs like this:
as §2

Series [13] is described as follows: AUC (0 to infinity) in Sprague-Dawley rat plasma at 10 mg/kg, po measured after 24 hrs by UPLC analysis. It counts as ADME, organism-based. Also on record: dose 10 mg/kg, route oral, time infinity. In outline: as §2
The next series deals with MCF-10A. Nature of the series: Antiproliferative activity against human MCF10A cells after 24 hrs by MTT assay. The format is cell-based. In short, it runs like this:
as §3

For series [14], the target named is T2, Signal transducer and activator of transcription 1-alpha/beta (Homo sapiens) (UniProt P42224).
T2 sequence (whole entry): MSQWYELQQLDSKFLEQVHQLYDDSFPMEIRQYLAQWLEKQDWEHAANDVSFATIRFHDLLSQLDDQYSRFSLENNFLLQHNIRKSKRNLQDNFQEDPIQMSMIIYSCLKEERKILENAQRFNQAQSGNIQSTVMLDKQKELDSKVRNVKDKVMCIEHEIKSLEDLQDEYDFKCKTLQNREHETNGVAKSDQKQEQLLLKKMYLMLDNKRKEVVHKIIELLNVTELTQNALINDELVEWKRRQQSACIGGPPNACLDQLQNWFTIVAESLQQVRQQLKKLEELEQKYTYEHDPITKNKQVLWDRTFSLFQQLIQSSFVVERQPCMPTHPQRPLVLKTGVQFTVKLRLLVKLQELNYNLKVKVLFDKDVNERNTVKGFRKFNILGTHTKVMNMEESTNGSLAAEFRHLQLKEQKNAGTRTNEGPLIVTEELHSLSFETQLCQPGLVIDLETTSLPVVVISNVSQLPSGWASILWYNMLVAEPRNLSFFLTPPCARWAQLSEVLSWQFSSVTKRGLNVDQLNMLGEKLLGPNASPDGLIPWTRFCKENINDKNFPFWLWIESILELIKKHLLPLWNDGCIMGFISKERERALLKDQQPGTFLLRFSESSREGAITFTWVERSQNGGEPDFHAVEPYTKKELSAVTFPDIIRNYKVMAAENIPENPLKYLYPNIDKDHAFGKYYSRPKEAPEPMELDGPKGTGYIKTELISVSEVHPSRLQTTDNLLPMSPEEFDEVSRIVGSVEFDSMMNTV
Nature of the series: Inhibition of STAT1 in human MDA-MB-231 cells assessed as reduction in CDK2 mRNA level at 5 to 10 uM by RT-PCR analysis. The format is cell-based. In outline:
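Total RNA was extracted from treated MDA-MB-231 cells and 1 µg reverse-transcribed. qPCR ran 95 °C 5 min, then 40 cycles of 95 °C 10 s, 60 °C 15 s and 72 °C 15 s, followed by a melt curve from 60 to 95 °C.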

The target of series [15] is T1, Signal transducer and activator of transcription 3. The conditions noted are these: 2.5 to 5 uM.

Active and inactive are the calls of the source. No cut-off for these calls is given here.

T1 sequence (P40763 whole entry): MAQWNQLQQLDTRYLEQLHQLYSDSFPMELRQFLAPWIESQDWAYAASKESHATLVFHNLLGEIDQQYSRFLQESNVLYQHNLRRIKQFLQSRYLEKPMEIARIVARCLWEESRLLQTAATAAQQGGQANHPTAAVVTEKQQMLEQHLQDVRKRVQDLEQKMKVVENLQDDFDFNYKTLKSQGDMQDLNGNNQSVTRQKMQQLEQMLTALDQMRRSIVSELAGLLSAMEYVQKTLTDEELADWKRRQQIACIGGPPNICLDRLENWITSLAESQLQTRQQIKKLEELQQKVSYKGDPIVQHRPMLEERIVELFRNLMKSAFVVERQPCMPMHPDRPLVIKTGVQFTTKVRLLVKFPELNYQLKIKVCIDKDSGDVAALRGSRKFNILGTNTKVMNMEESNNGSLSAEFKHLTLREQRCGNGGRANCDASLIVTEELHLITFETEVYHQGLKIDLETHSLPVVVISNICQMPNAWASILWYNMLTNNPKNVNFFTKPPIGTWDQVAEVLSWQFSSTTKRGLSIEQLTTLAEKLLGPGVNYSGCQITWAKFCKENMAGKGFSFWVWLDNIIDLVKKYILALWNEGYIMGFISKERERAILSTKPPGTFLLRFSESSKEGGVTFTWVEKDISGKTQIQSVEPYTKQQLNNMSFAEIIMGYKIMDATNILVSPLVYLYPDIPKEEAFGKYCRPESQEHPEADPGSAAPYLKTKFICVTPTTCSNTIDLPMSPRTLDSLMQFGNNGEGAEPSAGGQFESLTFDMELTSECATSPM
Epidermal growth factor receptor (Homo sapiens), sequence (P00533 whole entry): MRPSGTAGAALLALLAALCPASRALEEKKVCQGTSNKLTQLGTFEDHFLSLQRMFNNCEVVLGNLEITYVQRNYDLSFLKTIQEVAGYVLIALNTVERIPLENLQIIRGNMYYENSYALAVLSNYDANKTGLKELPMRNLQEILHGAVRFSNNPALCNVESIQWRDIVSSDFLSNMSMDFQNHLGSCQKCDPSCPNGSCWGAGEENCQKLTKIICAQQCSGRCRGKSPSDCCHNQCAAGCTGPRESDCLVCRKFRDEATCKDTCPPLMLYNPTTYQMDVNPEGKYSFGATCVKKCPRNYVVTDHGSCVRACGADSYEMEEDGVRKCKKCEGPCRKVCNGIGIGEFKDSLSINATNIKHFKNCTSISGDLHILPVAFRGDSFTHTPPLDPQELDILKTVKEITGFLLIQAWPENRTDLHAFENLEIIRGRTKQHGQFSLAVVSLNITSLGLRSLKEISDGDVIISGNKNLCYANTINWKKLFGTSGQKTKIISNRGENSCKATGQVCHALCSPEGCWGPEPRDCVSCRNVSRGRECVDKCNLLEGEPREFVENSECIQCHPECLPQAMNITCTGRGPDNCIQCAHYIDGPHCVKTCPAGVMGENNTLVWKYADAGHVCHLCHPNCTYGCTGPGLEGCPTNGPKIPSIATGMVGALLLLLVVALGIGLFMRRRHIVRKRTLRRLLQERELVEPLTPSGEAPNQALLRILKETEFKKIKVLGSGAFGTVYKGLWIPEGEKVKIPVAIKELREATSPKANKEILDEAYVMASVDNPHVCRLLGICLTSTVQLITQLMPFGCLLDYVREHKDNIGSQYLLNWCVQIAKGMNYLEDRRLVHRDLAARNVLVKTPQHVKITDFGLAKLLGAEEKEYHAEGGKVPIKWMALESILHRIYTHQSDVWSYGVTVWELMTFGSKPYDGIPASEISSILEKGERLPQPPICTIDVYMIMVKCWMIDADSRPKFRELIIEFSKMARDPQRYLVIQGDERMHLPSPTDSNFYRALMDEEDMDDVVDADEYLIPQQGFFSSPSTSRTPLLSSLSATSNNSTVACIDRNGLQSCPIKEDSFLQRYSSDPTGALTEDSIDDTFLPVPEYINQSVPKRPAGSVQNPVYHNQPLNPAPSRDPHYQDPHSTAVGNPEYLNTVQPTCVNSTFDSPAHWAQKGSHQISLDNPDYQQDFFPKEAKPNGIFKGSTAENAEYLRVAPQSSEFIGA

Consider `NS(=O)(=O)c1cccc2c1C(=O)C=C(Nc1ccccc1N1CCNCC1)C2=O`, for which the inhibition entry in the series on Mus musculus [1] was “Dose-dependent effect”. The Activity result in the series with Mus musculus [2] and in the series with Mus musculus [8] was “Non-Toxic” throughout. The inhibition entry in series [3] and in series [14] was “inactive” in each case. The MRT last (in general, the average time that molecules of a dose stay in the body) at 24 h in [4] is 33 min. In series [5], the Tmax (usually the time from dosing to the highest level) was 30 min. Moreover, the inhibition result in series [6] and in series [15] was “Active” throughout. The same compound showed a C0 at 24 h in series [7] of 382 ng/mL. Also, the IC50 (usually the concentration that gives 50% inhibition) amounted to 700 nM in the series with MDA-MB-231, 5.1 µM in series [9] and 129 µM in the series on MCF-10A. In addition, the total exposure AUC(0-inf) (commonly total exposure, with the tail of the curve extrapolated) in [10] was 199 ng·h/mL; in [13], 889 ng·h/mL. Also, the Ki (in general, the equilibrium dissociation constant of an inhibitor or competing ligand from its target) in series [11] was determined as 440 nM. In addition, the exposure AUC(0-t) (commonly exposure summed from dosing to a finite time, without extrapolation to infinity) at 24 h in series [12] turned out to be 850 ng·h/mL.
